Data on eleven compounds can be found in ChEMBL document CHEMBL4145447, “4-arylamidobenzyl substituted 5-bromomethylene-2(5H)-furanones for chronic bacterial infection” (Eur J Med Chem, 2018).

In series [1] the target is T1, Anthranilate--CoA ligase (Pseudomonas aeruginosa (strain ATCC 15692 / DSM 22644 / CIP 104116 /JCM 14847 / LMG 12228 / 1C / PRS 101 / PAO1)) (UniProt Q9I4X3).
T1 sequence (whole entry): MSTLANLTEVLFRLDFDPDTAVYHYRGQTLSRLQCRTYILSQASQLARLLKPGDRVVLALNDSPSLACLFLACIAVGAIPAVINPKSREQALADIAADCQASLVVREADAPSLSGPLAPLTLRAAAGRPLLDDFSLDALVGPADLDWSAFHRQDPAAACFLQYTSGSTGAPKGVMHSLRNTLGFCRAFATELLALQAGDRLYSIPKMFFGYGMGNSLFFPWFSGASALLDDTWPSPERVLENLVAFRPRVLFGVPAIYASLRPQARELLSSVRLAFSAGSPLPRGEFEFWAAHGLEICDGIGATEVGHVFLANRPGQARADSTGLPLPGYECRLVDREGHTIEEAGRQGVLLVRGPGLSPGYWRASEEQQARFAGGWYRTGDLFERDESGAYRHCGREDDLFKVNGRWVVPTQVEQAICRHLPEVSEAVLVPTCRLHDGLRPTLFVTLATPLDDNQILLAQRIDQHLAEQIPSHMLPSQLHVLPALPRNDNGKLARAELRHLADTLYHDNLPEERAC
The series can be described thus: Inhibition of Pseudomonas aeruginosa PAO1 GFP-fused quorum sensing pqsA at 10 uM measured every 15 mins up to 12 hrs by GFP reporter gene assay relative to control. The procedure, abridged:
(§1)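 GFP reporter strains of P. aeruginosa PAO1 (lasB-, rhlA- or pqsA-promoter fused to unstable gfp(ASV)) grown overnight in LB at 37 °C, 200 rpm, 18 h, then diluted 1:100. Culture mixed 1:1 with compound diluted in LB from 10 mM DMSO stock (0.1% DMSO final). Fluorescence (ex 485/em 528 nm) read every 15 min at 37 °C for ≥12 h.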
Background: In a reporter assay the amount or activity of a reporter protein is the signal.

A short description of series [2]: Cytotoxicity against mouse RAW264.7 cells assessed as cell viability at 10 uM after 48 hrs by MTT assay relative to control. It is filed as cell-based. As to conditions: read-out: Activity. The procedure, abridged:
(§2)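 MTT viability: RAW264.7 cells (4 × 10^4/well) in DMEM + 10% FBS exposed to compounds diluted in DMEM for 48 h. MTT 0.5 mg/mL added for 4 h in the dark, formazan dissolved in DMSO, read at 570 nm. Viability = treated/medium-only control × 100; three independent experiments.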
On the technique in general: Tetrazolium dyes change colour on reduction, which living cells bring about.

The subject of series [3] is RAW264.7. The series can be described thus: Anti-inflammatory activity in mouse RAW264.7 cells assessed as inhibition of LPS-induced IL-6 production by measuring […] level at 10 uM preincubated for 2 hrs followed by LPS stimulation and measured after 12 hrs by ELISA (reference value: 175.2 +/- 10.2 pg/ml). It is filed as functional. A general note: An ELISA detects its analyte on a solid surface through an enzyme-linked reagent.

For series [4], the system named is Mus musculus. Briefly: Anti-inflammatory activity in LPS-induced sepsis shock mouse model assessed as survival rate at 1 mg/kg, iv pretreated daily for 5 days followed LPS treatment on day 5 at 1 hr post last dose and measured after 7 days relative to control. It is filed as functional. In a few lines:
(§3)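 Male SPF mice, randomly grouped, dosed i.v. with compound dissolved in DMSO and diluted in physiological saline; vehicle group given a similar volume. LPS was injected on day 5, 1 h after the last administration. Survival was recorded every 12 h for 7 days after LPS, with 11 animals per group per figure legend.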

Series [5] deals with Elastase (Pseudomonas aeruginosa (strain ATCC 15692 / PAO1 / 1C / PRS 101 / LMG12228)) (UniProt P14756). Briefly: Inhibition of Pseudomonas aeruginosa PAO1 GFP-fused quorum sensing lasB at 10 uM measured every 15 mins up to 12 hrs by GFP reporter gene assay relative to control. The procedure, abridged: as §1
Chain of Elastase (Pseudomonas aeruginosa (strain ATCC 15692 / PAO1 / 1C / PRS 101 / LMG12228)) (P14756 198-498 limits assumed): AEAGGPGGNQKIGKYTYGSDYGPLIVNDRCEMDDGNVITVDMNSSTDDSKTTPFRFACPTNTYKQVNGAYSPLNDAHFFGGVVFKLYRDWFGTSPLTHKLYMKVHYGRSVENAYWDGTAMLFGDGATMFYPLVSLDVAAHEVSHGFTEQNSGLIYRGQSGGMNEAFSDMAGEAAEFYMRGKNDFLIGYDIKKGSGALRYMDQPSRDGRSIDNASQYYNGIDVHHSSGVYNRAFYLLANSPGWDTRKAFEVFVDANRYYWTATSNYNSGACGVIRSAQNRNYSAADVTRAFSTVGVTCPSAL
Series [6] deals with Pseudomonas aeruginosa PAO1. Briefly: Inhibition of Pseudomonas aeruginosa PAO1 GFP-fused quorum sensing rhlA at 10 uM measured every 15 mins up to 12 hrs by GFP reporter gene assay relative to control. In a few lines: as §1
Series [7] deals with RAW264.7. Briefly: Anti-inflammatory activity in mouse RAW264.7 cells assessed as inhibition of LPS-induced TNF-alpha production by measuring TNF-alpha level at 10 uM preincubated for 2 hrs followed by LPS stimulation and measured after 12 hrs by ELISA (reference value: 21561.3 +/- 857 pg/ml). It is filed as functional.
For series [8], the system named is RAW264.7. Briefly: Anti-inflammatory activity in mouse RAW264.7 cells assessed as inhibition of LPS-induced NO production at 10 uM preincubated for 2 hrs followed by LPS stimulation and measured after 48 hrs by Griess method relative to control. It is filed as functional. The procedure, abridged: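 RAW264.7 cells seeded at 5 × 10^4/well and cultured 18 h, then given 10 µM compound plus LPS 100 ng/mL for 48 h at 37 °C. Supernatant mixed 1:1 with Griess reagent (1% sulfanilamide, 0.1% naphthylethylenediamine in 5% phosphoric acid) for 10 min; nitrite read at OD540.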

Series [9] relates to RAW264.7. The series can be described thus: Anti-inflammatory activity in mouse RAW264.7 cells assessed as inhibition of LPS-induced TNF-alpha production by measuring TNF-alpha level at 10 uM preincubated for 2 hrs followed by LPS stimulation and measured after 6 hrs by ELISA (reference value: 11922 +/- 628.4 pg/ml). Format: functional.
For series [10], the system named is Mus musculus. Briefly: Anti-inflammatory activity in LPS-induced sepsis shock mouse model assessed as survival rate at 20 mg/kg, iv pretreated daily for 5 days followed LPS treatment on day 5 at 1 hr post last dose and measured after 7 days relative to control. It is filed as functional. The procedure, abridged: as §3
Series [11] concerns RAW264.7. The series can be described thus: Anti-inflammatory activity in mouse RAW264.7 cells assessed as inhibition of LPS-induced TNF-alpha production by measuring TNF-alpha level at 10 uM preincubated for 2 hrs followed by LPS stimulation and measured after 24 hrs by ELISA (reference value: 24216 +/- 498.7 pg/ml). Format: functional.
Series [12] has as its system RAW264.7. Briefly: Anti-inflammatory activity in mouse RAW264.7 cells assessed as inhibition of LPS-induced IL-6 production by measuring […] level at 10 uM preincubated for 2 hrs followed by LPS stimulation and measured after 6 hrs by ELISA (reference value: 94.6 +/- 5.9 pg/ml). Format: functional.
In series [13] the test system is RAW264.7. The series can be described thus: Anti-inflammatory activity in mouse RAW264.7 cells assessed as inhibition of LPS-induced IL-6 production by measuring IL-6 level at 10 uM preincubated for 2 hrs followed by LPS stimulation and measured after 24 hrs by ELISA (reference value: 407.6 +/- 16.7 pg/ml).
Series [14] in a line: Cytotoxicity against mouse RAW264.7 cells assessed as cell viability at 5 uM after 48 hrs by MTT assay relative to control. It is filed as cell-based. To be noted: read-out: Activity. The procedure, abridged:
as §2

Consider `CN(CCOc1ccc(CC2SC(=O)NC2=O)cc1)c1ccccn1` (stereo not drawn) [ROSIGLITAZONE], for which the inhibition in series [1] came out at 9.19%; in series [5] it was 7.43%; in series [6], 15.5%. The viability at 48 h, 10 µM in series [2] was 99%. Also, the Activity in the series with RAW264.7 [3] was found to be 140 pg/mL; with RAW264.7 [7], 20616 pg/mL; in the series with RAW264.7 [9] it was 11311.3 pg/mL; in the series on RAW264.7 [11], 22226 pg/mL; with RAW264.7 [12] it was 64.8 pg/mL; in the series with RAW264.7 [13], 345.6 pg/mL. Also, the survival at 1 mg/kg in the series on Mus musculus [4] was 36.5%. For the same compound, the inhibition at 10 µM with RAW264.7 [8] came to 16.6%. In the series on Mus musculus [10], the survival at 20 mg/kg was found to be 45.5%.
With `O=C(Nc1ccccc1)c1cc([N+](=O)[O-])ccc1Cl`, the viability at 48 h, 5 µM in series [14] is 99.1%.
With `COc1ccc2c(c1)c(CC(=O)O)c(C)n2C(=O)c1ccc(Cl)cc1` [INDOMETHACIN], the Activity came to 120.7 pg/mL in the series on RAW264.7 [3]; 19664 pg/mL in the series with RAW264.7 [7]; 10850 pg/mL in the series on RAW264.7 [9]; 20772 pg/mL with RAW264.7 [11]; 59.6 pg/mL in the series on RAW264.7 [12]; 286.6 pg/mL in the series on RAW264.7 [13]. Moreover, in the series with RAW264.7 [8], the inhibition at 10 µM was determined as 29.4%.
As for `O=C(Cc1ccc(Br)cc1)Nc1ccc(CC2=CC(=O)OC2=CBr)cc1`, the inhibition in series [1] was 40.8%; in series [5], 24.9%; in series [6], 17.2%. In the series on RAW264.7 [8], the inhibition at 10 µM was 64.9%.
`Cc1ccc(CC(=O)Nc2ccc(CC3=CC(=O)OC3=C(Br)Br)cc2)cc1`: the inhibition in [1] turned out to be 24.5%; in series [5] it was 14.2%; in [6], 16.4%. In addition, the inhibition at 10 µM in the series on RAW264.7 [8] is 19%.
Consider `O=C(Cc1ccccc1)Nc1ccc(CC2=CC(=O)OC2=CBr)cc1`, for which the results for the inhibition in series [1], in series [5] and in [6] were 25.8%, 18% and 17.3%, respectively. The inhibition at 10 µM with RAW264.7 [8] was found to be 59.5%.
In the case of `O=C(Cc1c(Cl)cccc1Cl)Nc1ccc(CC2=CC(=O)OC2=CBr)cc1`, the inhibition turned out to be 17.6% in series [1], 16.9% in series [5] and 15.2% in [6]. The inhibition at 10 µM with RAW264.7 [8] was 66.6%.
As to `COc1cc(CC(=O)Nc2ccc(CC3=CC(=O)OC3=CBr)cc2)cc(OC)c1OC`, the inhibition in [1] was 20.3%; in [5], 8.53%; in series [6], 5.57%. Further, the inhibition at 10 µM in the series on RAW264.7 [8] is 34.3%.
Take `O=C(Cc1ccccc1)Nc1ccc(CC2=CC(=O)OC2=C(Br)Br)cc1`: the inhibition was 24.8% in [1], 19.2% in [5] and 19.2% in [6]. In addition, in the series on RAW264.7 [8], the inhibition at 10 µM amounted to 44.1%.
With `O=C1C=C(Cc2ccc(NC(=O)c3ccccc3)cc2)C(=C(Br)Br)O1`, the inhibition in series [1] came out at 28.2%; in series [5], 21.2%; in [6], 20.2%. In addition, the inhibition at 10 µM with RAW264.7 [8] worked out at 30.3%.
Consider `Cc1ccc(CC(=O)Nc2ccc(CC3=CC(=O)OC3=CBr)cc2)cc1`, for which the inhibition was 29.8% in series [1], 19% in series [5] and 18.2% in [6]. For the same compound, the inhibition at 10 µM in the series on RAW264.7 [8] was determined as 29.4%.

In general, inhibition refers to the drop in the measured response relative to a control, in per cent.
